The text below walks through data of publication PMC5388420 (Nucleic Acids Research, 2016).

For data set [1], the system named is 5΄ppp10L hairpin RNA. The settings on record: presence of either ATPγS or ADP; ref [22]; cited from earlier work.
The target of data set [2] is FAM-labeled 10 base pair RNA hairpin (OH10L). Briefly: Equilibrium fluorescent RNA binding assay. The note with it: read-out: Equilibrium RNA binding Kd, OH10L. Summed up:
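Recombinant hRIG-I was expressed from pET-SUMO in E. coli Rosetta II (DE3) and purified by nickel, heparin and Superdex 200 chromatography. 6-FAM was attached via the amino-modified UUCG tetraloop, with 2 nM hairpin final. Buffer: 25 mM MOPS pH 7.4, 150 mM NaCl, 5 mM DTT, 0.01% Triton X-100. Protein was titrated over 12 points (1.5–1500 nM) and equilibrated 2 h at RT. Polarization was read at ex 485/em 528 (G = 0.87), 2 wells × 3 reads, and fit one-site total binding. Three experiments gave mean and SD.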

For data set [3], the system named is 5΄ppp10L RNA hairpin. Briefly: NADH coupled ATPase activity assay. In kind it is biochemical. The note with it: for K M,RNA / k cat: steady state ATPase activity; for K M,RNA: 5΄ppp10L. Summed up: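 Coupled NADH assay: 10 nM RIG-I in 25 mM MOPS pH 7.4, 150 mM NaCl, 5 mM DTT with 1 mM NADH, 100 U/ml lactate dehydrogenase, 500 U/ml pyruvate kinase and 2.5 mM PEP. The hairpin was added as a 12-point series (~0.5–500 nM, diluted in MES pH 6.0/EDTA) and incubated ≥2 h at RT. Reactions were started with 5 mM ATP/5 mM MgCl2, and NADH absorbance loss was followed for 10 min. Mean velocities were plotted against RNA concentration.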

A short description of data set [4]: MANT-ATP binding by stopped flow fluorescence spectroscopy. The note with it: for Kd: read-out: MANT-ATP binding Kd (calc., koff/kon).
In data set [5] the test system is IFN-β/FireflyLuc reporter in HEK 293T cells. Briefly: IFN-β induction dual luciferase assay. In kind it is cell-based. The note with it: for Maximum IFN-β Production, 5΄OH10L: HEK 293T cells challenged with 5΄OH10L; for Maximum IFN-β Production, 5΄ppp10L: HEK 293T cells challenged with 5΄ppp10L; for Maximum IFN-β Production, PIC: HEK 293T cells challenged with poly(I:C); for Maximum IFN-β Production, Mock: HEK 293T cells, mock challenge (no exogenous RNA).

In data set [6] the test system is 5΄ppp10L hairpin RNA. Briefly: RNA dissociation rate constant measurements. In kind it is binding. An outline of the steps:
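RIG-I was pre-incubated equimolar with Cy3-labeled hairpin for 2–6 h at RT, then rapidly mixed with 100-fold excess unlabeled hairpin trap (2000 points). Nucleotide (3 mM ATPγS or ADP) plus MgCl2 was included with the trap. Excitation was 515 nm with emission ≥570 nm. 4–6 averaged traces were fit double-exponential for amplitudes and k1/k2.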

Setting [7] is: from 5΄ppp10L, nucleotide: ATPγS (3 mM).
[8] abbreviates: from 5΄ppp10L, nucleotide: None.
Setting [9] is: from 5΄ppp10L, nucleotide: ADP (3 mM).

Where two headings read alike, the source gives them in different places.

B1: WT RIG-I: Wild-type human RIG-I (hRIG-I), innate immune receptor and RNA-stimulated ATPase, recombinant or expressed from pUNO-hRIG-I (protein, UniProt O95786 1-925, looked up)
Antiviral innate immune …: MTTEQRRSLQAFQDYIRKTLDPTYILSYMAPWFREEEVQYIQAEKNNKGPMEAATLFLKFLLELQEEGWFRGFLDALDHAGYSGLYEAIESWDFKKIEKLEEYRLLLKRLQPEFKTRIIPTDIISDLSECLINQECEEILQICSTKGMMAGAEKLVECLLRSDKENWPKTLKLALEKERNKFSELWIVEKGIKDVETEDLEDKMETSDIQIFYQEDPECQNLSENSCPPSEVSDTNLYSPFKPRNYQLELALPAMKGKNTIICAPTGCGKTFVSLLICEHHLKKFPQGQKGKVVFFANQIPVYEQQKSVFSKYFERHGYRVTGISGATAENVPVEQIVENNDIIILTPQILVNNLKKGTIPSLSIFTLMIFDECHNTSKQHPYNMIMFNYLDQKLGGSSGPLPQVIGLTASVGVGDAKNTDEALDYICKLCASLDASVIATVKHNLEELEQVVYKPQKFFRKVESRISDKFKYIIAQLMRDTESLAKRICKDLENLSQIQNREFGTQKYEQWIVTVQKACMVFQMPDKDEESRICKALFLYTSHLRKYNDALIISEHARMKDALDYLKDFFSNVRAAGFDEIEQDLTQRFEEKLQELESVSRDPSNENPKLEDLCFILQEEYHLNPETITILFVKTRALVDALKNWIEGNPKLSFLKPGILTGRGKTNQNTGMTLPAQKCILDAFKASGDHNILIATSVADEGIDIAQCNLVILYEYVGNVIKMIQTRGRGRARGSKCFLLTSNAGVIEKEQINMYKEKMMNDSILRLQTWDEAVFREKILHIQTHEKFIRDSQEKPKPVPDKENKKLLCRKCKALACYTADVRVIEECHYTVLGDAFKECFVSRPHPKPKQFSSFEKRAKIFCARQNCSHDWGIHVKYKTFEIPVIKIESFVVEDIATGVQTLYSKWKDFHFEKIPFDPAEMSK
In the case of B1, in data set [1], the “increase in the rate of dissociation from 5΄ppp10L” value is 5 fold. For the same molecule, the Kd in data set [2] was 0.017 ± 0.001 µM. Further, in data set [3], the “K M,RNA” value was 10.0 ± 1.0 nM. In data set [3] (stimulated by 5΄ppp10L), the k cat is on record as 18.2 ± 0.3 ATP/RIG-I•s and the “kcat (RNA-stimulated ATPase activity)” value turned out to be 18.2 s⁻¹. The Kd in data set [4] (protein bound to OH10L) was 136 ± 6 µM. In addition, in data set [5], the “Maximum IFN-β Production, 5΄OH10L” value came to 3.8 ± 0.3 Firefly Luc/Renilla Luc; the “Maximum IFN-β Production, 5΄ppp10L” value came to 20.1 ± 1.7 Firefly Luc/Renilla Luc; the “Maximum IFN-β Production, PIC” value is 59.2 ± 15 Firefly Luc/Renilla Luc; the “Maximum IFN-β Production, Mock” value was determined as 0.99 ± 0.4 Firefly Luc/Renilla Luc.

B2: S411L: RIG-I Motif III variant, serine 411 mutated to leucine, annotated in tumor samples (protein, UniProt O95786 1-925, looked up, variant S411L)
Antiviral innate immune …: MTTEQRRSLQAFQDYIRKTLDPTYILSYMAPWFREEEVQYIQAEKNNKGPMEAATLFLKFLLELQEEGWFRGFLDALDHAGYSGLYEAIESWDFKKIEKLEEYRLLLKRLQPEFKTRIIPTDIISDLSECLINQECEEILQICSTKGMMAGAEKLVECLLRSDKENWPKTLKLALEKERNKFSELWIVEKGIKDVETEDLEDKMETSDIQIFYQEDPECQNLSENSCPPSEVSDTNLYSPFKPRNYQLELALPAMKGKNTIICAPTGCGKTFVSLLICEHHLKKFPQGQKGKVVFFANQIPVYEQQKSVFSKYFERHGYRVTGISGATAENVPVEQIVENNDIIILTPQILVNNLKKGTIPSLSIFTLMIFDECHNTSKQHPYNMIMFNYLDQKLGGSSGPLPQVIGLTALVGVGDAKNTDEALDYICKLCASLDASVIATVKHNLEELEQVVYKPQKFFRKVESRISDKFKYIIAQLMRDTESLAKRICKDLENLSQIQNREFGTQKYEQWIVTVQKACMVFQMPDKDEESRICKALFLYTSHLRKYNDALIISEHARMKDALDYLKDFFSNVRAAGFDEIEQDLTQRFEEKLQELESVSRDPSNENPKLEDLCFILQEEYHLNPETITILFVKTRALVDALKNWIEGNPKLSFLKPGILTGRGKTNQNTGMTLPAQKCILDAFKASGDHNILIATSVADEGIDIAQCNLVILYEYVGNVIKMIQTRGRGRARGSKCFLLTSNAGVIEKEQINMYKEKMMNDSILRLQTWDEAVFREKILHIQTHEKFIRDSQEKPKPVPDKENKKLLCRKCKALACYTADVRVIEECHYTVLGDAFKECFVSRPHPKPKQFSSFEKRAKIFCARQNCSHDWGIHVKYKTFEIPVIKIESFVVEDIATGVQTLYSKWKDFHFEKIPFDPAEMSK
Consider B2, for which the “stimulation of koff^RNA by ATPγS” value in data set [6] (from 5΄ppp10L) stood at 7.8 fold. In data set [6] (setting [7]), the “Amplitude of k 1” value is listed as 81%, the “Amplitude of k 2” value is listed as 19%, the “k 1 (RNA dissociation rate constant)” value is given as 210 ± 1 × 10^−3 s^−1 and the “k 2 (RNA dissociation rate constant)” value is on record as 10 ± 0.1 × 10^−3 s^−1. In addition, in data set [6] (setting [8]), the “Amplitude of k 1” value was 52%, the “Amplitude of k 2” value was found to be 48%, the “k 1 (RNA dissociation rate constant)” value is recorded as 27 ± 0.2 × 10^−3 s^−1 and the “k 2 (RNA dissociation rate constant)” value is 2 ± 0.04 × 10^−3 s^−1. Besides, the Kd in data set [2] was found to be 0.041 ± 0.0018 µM. Also, in data set [3], the “K M,RNA” value was “Inactive”. Further, the k cat entry in data set [3] (stimulated by 5΄ppp10L) is “Inactive”. In addition, the Kd in data set [4] (protein bound to 5΄ppp10L) was 110 ± 8 µM. Besides, in data set [5] (HEK 293T cells challenged by 5΄ppp10L), the “loss in IFN-β activation relative to WT” value turned out to be 3 fold. Moreover, the “loss in IFN-β activation relative to WT” value in data set [5] (HEK 293T cells challenged by poly I:C) stood at 31 fold. Moreover, in data set [5], the “Maximum IFN-β Production, 5΄ppp10L” value came out at 7.8 ± 1.5 Firefly Luc/Renilla Luc; the “Maximum IFN-β Production, PIC” value came to 1.8 ± 0.4 Firefly Luc/Renilla Luc; the “Maximum IFN-β Production, Mock” value is listed as 0.2 ± 0.01 Firefly Luc/Renilla Luc.

B3: S411A: RIG-I variant with mutation S411A within conserved helicase Motif III; constitutively signaling (protein, UniProt O95786 1-925, looked up, variant S411A)
Antiviral innate immune …: MTTEQRRSLQAFQDYIRKTLDPTYILSYMAPWFREEEVQYIQAEKNNKGPMEAATLFLKFLLELQEEGWFRGFLDALDHAGYSGLYEAIESWDFKKIEKLEEYRLLLKRLQPEFKTRIIPTDIISDLSECLINQECEEILQICSTKGMMAGAEKLVECLLRSDKENWPKTLKLALEKERNKFSELWIVEKGIKDVETEDLEDKMETSDIQIFYQEDPECQNLSENSCPPSEVSDTNLYSPFKPRNYQLELALPAMKGKNTIICAPTGCGKTFVSLLICEHHLKKFPQGQKGKVVFFANQIPVYEQQKSVFSKYFERHGYRVTGISGATAENVPVEQIVENNDIIILTPQILVNNLKKGTIPSLSIFTLMIFDECHNTSKQHPYNMIMFNYLDQKLGGSSGPLPQVIGLTAAVGVGDAKNTDEALDYICKLCASLDASVIATVKHNLEELEQVVYKPQKFFRKVESRISDKFKYIIAQLMRDTESLAKRICKDLENLSQIQNREFGTQKYEQWIVTVQKACMVFQMPDKDEESRICKALFLYTSHLRKYNDALIISEHARMKDALDYLKDFFSNVRAAGFDEIEQDLTQRFEEKLQELESVSRDPSNENPKLEDLCFILQEEYHLNPETITILFVKTRALVDALKNWIEGNPKLSFLKPGILTGRGKTNQNTGMTLPAQKCILDAFKASGDHNILIATSVADEGIDIAQCNLVILYEYVGNVIKMIQTRGRGRARGSKCFLLTSNAGVIEKEQINMYKEKMMNDSILRLQTWDEAVFREKILHIQTHEKFIRDSQEKPKPVPDKENKKLLCRKCKALACYTADVRVIEECHYTVLGDAFKECFVSRPHPKPKQFSSFEKRAKIFCARQNCSHDWGIHVKYKTFEIPVIKIESFVVEDIATGVQTLYSKWKDFHFEKIPFDPAEMSK
With B3, in data set [6] (setting [9]), the “Amplitude of k 1” value was determined as 62%, the “Amplitude of k 2” value stood at 38%, the “k 1 (RNA dissociation rate constant)” value is reported as 70 ± 0.9 × 10^−3 s^−1 and the “k 2 (RNA dissociation rate constant)” value is reported as 6 ± 0.1 × 10^−3 s^−1. Moreover, in data set [6] (setting [7]), the “Amplitude of k 1” value amounted to 42%, the “Amplitude of k 2” value is 58%, the “k 1 (RNA dissociation rate constant)” value is 68 ± 0.9 × 10^−3 s^−1 and the “k 2 (RNA dissociation rate constant)” value was 2 ± 0.04 × 10^−3 s^−1. Moreover, in data set [6] (setting [8]), the “Amplitude of k 1” value is on record as 52%, the “Amplitude of k 2” value is 48%, the “k 1 (RNA dissociation rate constant)” value is given as 45 ± 0.2 × 10^−3 s^−1 and the “k 2 (RNA dissociation rate constant)” value was 4 ± 0.1 × 10^−3 s^−1. Also, the “effect of nucleotide on the rate of dissociation from 5΄ppp10L” value in data set [6] (saturating nucleotide (ATPγS, ADP)) is “did not significantly change”. For the same molecule, in data set [2], the Kd is 0.023 ± 0.0018 µM. Further, the “K M,RNA” value in data set [3] is 5.0 ± 1 nM. The k cat in data set [3] (stimulated by 5΄ppp10L) was 5.1 ± 0.4 ATP/RIG-I•s. In data set [4] (protein bound to OH10L), the “greater affinity for MANT-ATP relative to WT” value is given as 2 fold and the Kd was 75 ± 5 µM. In addition, in data set [4] (protein bound to 5΄ppp10L), the Kd was 82 ± 6 µM. Also, in data set [5], the “Maximum IFN-β Production, 5΄OH10L” value came to 19.5 ± 3.8 Firefly Luc/Renilla Luc; the “Maximum IFN-β Production, 5΄ppp10L” value turned out to be 56.6 ± 10.8 Firefly Luc/Renilla Luc; the “Maximum IFN-β Production, PIC” value was found to be 209.8 ± 17 Firefly Luc/Renilla Luc; the “Maximum IFN-β Production, Mock” value is on record as 3.5 ± 0.5 Firefly Luc/Renilla Luc.
